Columns and labels:
[1] = Percent recovery of compound at pH 2; format: ADME
Procedure, shortened: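 Drug stocks in CH3CN or EtOH were diluted 1:1 with phosphate buffer (pH 7), citrate buffer (pH 4) or 0.1 N HCl–KCl (pH 2). Solutions were held at 23 °C for 22 h, then aliquots were analysed by reversed-phase C18 HPLC eluted with 0.1 N NaH2PO4–CH3CN. Percent of drug recovered was reported.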

P388 [2] = assay: Compound was evaluated for the antitumor efficacy at optimal dose 0.012 mg/kg against leukemia P388 in mice on day 1,; format: functional, Mus musculus
L1210 [3] = assay: Compound was evaluated for the 50% inhibition of the incorporation of [3H]uridine in the RNA (inhibition of synthesis in leukemia L1210 cells); conditions: Mus musculus, read-out: ED50 (the source's name)
[4] = Compound was evaluated for the change in Tm of isolated helical DNA in solution.; format: ADME
Procedure, shortened: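 Thermal denaturation of calf thymus DNA (5.2×10⁻⁵ M, P) with drug at 5.2×10⁻⁶ M in 0.01 M phosphate buffer pH 7, 10⁻⁵ M EDTA, 5% Me2SO. ΔTm = Tm(DNA–drug complex) − Tm(DNA).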

[5] = Percent recovery of compound at pH 4; format: ADME
Procedure, shortened: (§1)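 Drug stock in CH₃CN or EtOH was diluted 1:1 with citrate buffer (pH 4) or phosphate buffer (pH 7) and held at 23 °C for 22 h. Remaining drug was measured by reversed-phase C18 (5 μm) HPLC, eluting with 0.1 N NaH₂PO₄–CH₃CN (70:30 or 66:34, depending on compound). Result is reported as % recovery.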

[6] = Percent recovery of compound at pH 7; format: ADME; procedure, shortened: as §1
P388/ADR = assay: Compound was evaluated for the growth inhibition of P388/ADR cells.; format: functional, cell-based; conditions: Mus musculus
Procedure, shortened: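 P388/ADR, a P388 subline selected for anthracycline resistance, grown in culture and exposed to drug for 48 h. IC50 (μM) was taken for growth inhibition. Resistance index = IC50 in P388/ADR ÷ IC50 in parent P388/S cells.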

L1210 [7] = assay: Compound was evaluated for the 50% inhibition of the incorporation of [3H]- thymidine in the DNA (inhibition of synthesis in leukemia L1210 cells); format: functional; conditions: Mus musculus, read-out: ED50 (the source's name)
[8] = Partition coefficient in octanol-phosphate buffer at pH 7.4
P388/S [9] = assay: (§2) Compound was evaluated for the growth inhibition of P388/s cells.; format: functional, cell-based; conditions: Mus musculus
Procedure, shortened: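 Cultured P388 cells were exposed to drug for 48 h and the IC50 for growth inhibition determined.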

P388 [10] = assay: Compound was evaluated for the antitumor efficacy at optimal dose 8.0 mg/kg against leukemia P388 in mice on day q4d 5, 9, 13.,; format: functional, Mus musculus
P388 [11] = assay: Compound was evaluated for the antitumor efficacy at optimal dose 3.1 mg/kg against leukemia P388 in mice on day 1,; format: functional, Mus musculus
P388/S [12] = assay: as §2; format: functional, cell-based; conditions: Mus musculus; remark: listed apart in the source
Procedure, shortened: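 Growth inhibition of P388/S cells (the standard screening P388 line) in culture after 48-h drug exposure; IC50 reported in μM.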

P388 [13] = assay: Compound was evaluated for the antitumor efficacy at optimal dose 7.5 mg/kg against leukemia P388 in mice on day 1,; format: functional, Mus musculus

Row | Structure (SMILES) | Recovery [1] | T/C (P388 [2]) | EC50 (L1210 [3]) | Change in Tm [4] | Recovery [5] | Recovery [6] | IC50 (P388/ADR) | EC50 (L1210 [7]) | logD [8] | IC50 (P388/S [9]) | T/C (P388 [10]) | T/C (P388 [11]) | IC50 (P388/S [12]) | T/C (P388 [13])
1 | COc1cccc2c1C(=O)c1c(O)c3c(c(O)c1C2=O)C[C@@](O)(C(=O)CO)C[C@@H]3OC1CC(N2CCOCC2C#N)C(O)C(C)O1 (stereo not given in full) | 10% | 262% | 0.53 nM | 8.7 | 54% | 74% | 0.3 nM | 3 nM | – | – | – | – | – | –
2 | COc1cccc2c1C(=O)c1c(O)c3c(c(O)c1C2=O)C[C@@](O)(C(C)=O)C[C@@H]3OC1CC(NCC(=O)O)C(O)C(C)O1 (stereo not given in full) | – | – | 100000 nM | 2.2 | – | – | – | > 100000 nM | 0.43 | – | – | – | – | –
3 | COCC(C#N)NC1CC(O[C@H]2C[C@](O)(C(=O)CO)Cc3c(O)c4c(c(O)c32)C(=O)c2c(OC)cccc2C4=O)OC(C)C1O (stereo not given in full) | 58% | – | 400 nM | 12.5 | 29% | 28% | – | 800 nM | 0.92 | 37 nM | – | – | – | –
4 | CCOC(=O)CNC1CC(O[C@H]2C[C@](O)(C(C)=O)Cc3c(O)c4c(c(O)c32)C(=O)c2c(OC)cccc2C4=O)OC(C)C1O (stereo not given in full) | – | – | 11000 nM | 0 | – | – | – | 13000 nM | – | – | – | – | – | –
5 | COCC(C#N)NC1CC(O[C@H]2C[C@](O)(C(C)=O)Cc3c(O)c4c(c(O)c32)C(=O)c2c(OC)cccc2C4=O)OC(C)C1O (stereo not given in full) | – | – | 510 nM | 9.4 | – | – | – | 510 nM | 2.64 | – | – | – | – | –
6 | CCOC(=O)CCCNC1CC(O[C@H]2C[C@](O)(C(C)=O)Cc3c(O)c4c(c(O)c32)C(=O)c2c(OC)cccc2C4=O)OC(C)C1O (stereo not given in full) | – | – | 370 nM | 8.4 | – | – | – | 1300 nM | 2.04 | – | – | – | – | –
7 | COc1cccc2c1C(=O)c1c(O)c3c(c(O)c1C2=O)C[C@@](O)(C(C)=O)C[C@@H]3OC1CC(N(CC#N)CC(=O)[O-])C(O)C(C)O1.[Na+] (stereo not given in full) | – | – | 5300 nM | 2.2 | – | – | – | 14000 nM | 0.03 | – | – | – | – | –
8 | COc1cccc2c1C(=O)c1c(O)c3c(c(O)c1C2=O)C[C@@](O)(C(C)=O)C[C@@H]3OC1CC(NCC#N)C(O)C(C)O1 (stereo not given in full) | – | – | 820 nM | 11.7 | – | – | – | 1800 nM | 2.28 | – | – | – | – | –
9 | COc1cccc2c1C(=O)c1c(O)c3c(c(O)c1C2=O)C[C@@](O)(C(=O)CO)C[C@@H]3OC1CC(NCC#N)C(O)C(C)O1 (stereo not given in full) | 92% | – | 290 nM | 13.9 | 86% | 82% | – | 1200 nM | 1.2 | 28 nM | 148% | 184% | – | –
10 | COc1cccc2c1C(=O)c1c(O)c3c(c(O)c1C2=O)C[C@@](O)(C(C)=O)C[C@@H]3OC1CC(NCC(N)=O)C(O)C(C)O1 (stereo not given in full) | – | – | 1700 nM | 3.5 | – | – | – | 7500 nM | 1.65 | – | – | – | – | –
11 | CCOC(=O)CN(CC#N)C1CC(O[C@H]2C[C@](O)(C(C)=O)Cc3c(O)c4c(c(O)c32)C(=O)c2c(OC)cccc2C4=O)OC(C)C1O (stereo not given in full) | – | – | 3500 nM | – | – | – | – | 7000 nM | – | – | – | – | – | –
12 | COc1cccc2c1C(=O)c1c(O)c3c(c(O)c1C2=O)C[C@@](O)(C(C)=O)C[C@@H]3O[C@H]1C[C@H](N)[C@H](O)[C@H](C)O1 [DAUNORUBICIN] | – | – | 330 nM | 10.5 | – | – | – | 660 nM | – | – | – | – | – | –
13 | COc1cccc2c1C(=O)c1c(O)c3c(c(O)c1C2=O)C[C@@](O)(C(=O)CO)C[C@@H]3O[C@H]1C[C@H](N)[C@H](O)[C@H](C)O1 [DOXORUBICIN] | – | – | 580 nM | 12.8 | – | – | 8200 nM | 1600 nM | – | – | 160% | – | 68 nM | 252%
